Published values from different studies.
Lines come from different studies, so protocols differ.
Target: Mu-type opioid receptor (OPRM1, Homo sapiens, UniProt P35372)

Compound | effect on | technique | notes | measurement | result
COc1ccc2c(c1)[C@]13CCCC[C@@H]1[C@H](C2)N(C)CC3 | ligand displacement | radioligand | – | IC50 | 1700 nM
CCCCC/C=C\C/C=C\C/C=C\CCCCC(=O)O | ligand displacement | radioligand | cell membranes | Ki | 22700 nM
CCCO[C@@]12Cc3cc(-c4ccccc4)cnc3[C@@H]3Oc4c(O)ccc5c4[C@@]31CCN(CC1CC1)[C@@H]2C5 | cell-free assay | – | – | Ki | 499 nM
Cc1cc(O)cc(C)c1C[C@H](N)C(=O)N1Cc2ccccc2C[C@H]1C(=O)NCC(=O)NCc1ccc(Cl)cc1 | ligand displacement | radioligand | cell membranes | Ki | 2.9 nM
COc1ncccc1-c1cnn2ccc(N3CCN(C(=O)OC(C)C)CC3)nc12 | cell-free assay | – | – | IC50 | > 30000 nM
Cc1cc(O)cc(C)c1C[C@H](N)C(=O)N1Cc2ccccc2C[C@H]1C(=O)NCC(=O)NCc1ccc(N)cc1 | ligand displacement | radioligand | cell membranes | Ki | 34 nM
CC(NCCc1ccc(O)cc1)C(O)c1ccc(O)cc1 (stereo not shown) | ligand displacement | radioligand | – | IC50 | 9180 nM
CC(=O)Nc1ccccc1-c1cnc2c(c1)C[C@@]1(OCCCc3ccccc3)[C@H]3Cc4ccc(O)c5c4[C@@]1(CCN3CC1CC1)[C@H]2O5 | cell-free assay | – | – | Ki | 141 nM
CCCCCCCCC[C@@H]1CC(=O)NCC(=O)N[C@H](Cc2ccc(O)cc2)C(=O)NCC(=O)N[C@@H](Cc2ccccc2)C(=O)O1 | ligand displacement | radioligand | – | IC50 | 16000 nM
CN[C@]1(c2ccccc2Cl)CCCCC1=O | ligand displacement | radioligand | – | Ki | 3000 nM
CC(Cc1ccccc1)NCCC(c1ccccc1)c1ccccc1 (stereo not shown) | ligand displacement | radioligand | – | IC50 | 1800 nM
Oc1cccc([C@@]23CCC[C@@H](C2)N(CCc2ccccc2)C[C@H]3O)c1 (relative stereo) | cell-free assay | – | – | Ki | ~5 nM
Cc1ccc(CNC(=O)CNC(=O)[C@@H]2Cc3ccccc3CN2C(=O)[C@@H](N)Cc2c(C)cc(O)cc2C)cc1 | ligand displacement | radioligand | cell membranes | Ki | 3.7 nM
